In ChEMBL document CHEMBL5154634, “A Modular Synthetic Route Involving N-Aryl-2-nitrosoaniline Intermediates Leads to a New Series of 3-Substituted Halogenated Phenazine Antibacterial Agents” (J Med Chem, 2021):
≈ marks a conversion by molar mass, not a printed value. Calls of active or inactive are those of the source. The rule behind the calls is not given here.

Experiments:
Staphylococcus aureus [1] = assay: Antibacterial activity against methicillin-resistant Staphylococcus aureus BAA-1707 assessed as bacterial growth inhibition incubated for 16 hrs by broth microdilution susceptibility test; assay type: functional
Outline: (§1)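 CLSI broth microdilution with 11 twofold dilutions (0.05–50 μM). About 10^5 cells per well from a log-phase culture. DMSO vehicle up to 0.5% v/v. At least three independent experiments.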

Enterococcus faecalis [2] = assay: Antibacterial activity against Enterococcus faecalis OG1RF ATCC 47077 assessed as bacterial growth inhibition incubated for 16 hrs by broth microdilution susceptibility test; assay type: functional
[3] = system: Staphylococcus epidermidis; assay: Antibacterial activity against methicillin-resistant Staphylococcus epidermidis ATCC 35984 assessed as bacterial growth inhibition incubated for 16 hrs by broth microdilution susceptibility test; assay type: functional; outline: as §1
[4] = system: Staphylococcus epidermidis; assay: Antibacterial activity against Staphylococcus epidermidis ATCC 12228 assessed as bacterial growth inhibition by broth microdilution method; assay type: functional
Staphylococcus aureus [5] = assay: Antibacterial activity against methicillin-resistant Staphylococcus aureus BAA-44 assessed as bacterial growth inhibition incubated for 16 hrs by broth microdilution susceptibility test; assay type: functional
Outline: (§2)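 CLSI broth microdilution with 11 twofold dilutions (0.05–50 μM). Medium was LB for the staphylococci and BHI for VRE 700221. About 10^5 cells per well from a log-phase culture. […] DMSO vehicle up to 0.5% v/v. At least three independent experiments.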

Enterococcus faecium [6] = assay: Antibacterial activity against vancomycin-resistant Enterococcus faecium ATCC 700221 assessed as bacterial growth inhibition incubated for 16 hrs by broth microdilution susceptibility test; assay type: functional; outline: as §2
[7] = Binding affinity to Fe2+ assessed as compound-Fe2+ complex formation by UV-vis spectroscopy
Staphylococcus aureus [8] = assay: Induction of iron starvation in methicillin-resistant Staphylococcus aureus BAA-1707 biofilms assessed as upregulation of sfaA gene expression at 1 uM incubated for 4 hrs by RT-qPCR analysis; assay type: functional
Outline: (§3)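 MRSA BAA-1707 grown in TSB with 0.5% glucose to OD600 ~0.8–1.0, then biofilms formed 20 h at 37 °C statically in gelatin-coated 24-well plates. Biofilms treated 4 h at 37 °C with compound (1 μM or 1/10 MBEC) or DMSO vehicle. RNA extracted; only RIN ≥7 samples used. One-step SYBR RT-qPCR; ΔCT normalised to ptaA. Three independent experiments.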

HeLa = assay: Cytotoxicity against human HeLa cells assessed as reduction in cell viability incubated for 24 hrs by LDH release assay; assay type: toxicity, cell-based
Outline: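 HeLa cells in DMEM with 10% FBS, treated at 70–80% confluence with 25, 50 and 100 μM for 24 h. LDH in supernatant measured by 30 min reaction at room temperature, then stop solution and absorbance at 490 nm. Controls: 2% Triton X-100 (maximum), medium only, DMSO vehicle. Three independent experiments.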

Staphylococcus aureus [9] = assay: Induction of iron starvation in methicillin-resistant Staphylococcus aureus BAA-1707 biofilms assessed as upregulation of MW0695 gene expression at 1/10XMBEC incubated for 4 hrs by RT-qPCR analysis; assay type: functional; outline: as §3
Staphylococcus aureus [10] = assay: Induction of iron starvation in methicillin-resistant Staphylococcus aureus BAA-1707 biofilms assessed as upregulation of sbnC gene expression at 1/10XMBEC incubated for 4 hrs by RT-qPCR analysis; assay type: functional; outline: as §3
Enterococcus faecium [11] = assay: Bactericidal activity against methicillin-resistant vancomycin-resistant Enterococcus faecium ATCC 700221 planktonic cells assessed as planktonic eradication incubated for 24 hrs followed by incubation for overnight in fresh medium by Calgary biofilm device assay; assay type: functional
Outline: (§4)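 Calgary biofilm device. Biofilms grown 24 h at 37 °C in TSB with 0.5% glucose, then challenged 24 h with twofold compound dilutions. 20 μL of challenge medium transferred into fresh TSB with 0.5% glucose and incubated overnight at 37 °C. MBC is the concentration with no visible turbidity. At least three independent experiments.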

Staphylococcus aureus [12] = assay: Induction of iron starvation in methicillin-resistant Staphylococcus aureus BAA-1707 biofilms assessed as upregulation of sbnC gene expression at 1 uM incubated for 4 hrs by RT-qPCR analysis; assay type: functional; outline: as §3
Staphylococcus aureus [13] = assay: Induction of iron starvation in methicillin-resistant Staphylococcus aureus BAA-1707 biofilms assessed as upregulation of isdB gene expression at 1/10XMBEC incubated for 4 hrs by RT-qPCR analysis; assay type: functional; outline: as §3
Erythrocyte = assay: Hemolytic activity against human RBC at 200 uM measured after 1 hr; assay type: toxicity, cell-based
Outline: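 2% hRBCs exposed to compound at 200 μM final, added from DMSO stock, for 1 h at 37 °C. Supernatant OD read at 405 nm. Hemolysis normalized between DMSO (0%) and Triton X (100%); three independent experiments.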

[14] = system: Mycobacterium tuberculosis; assay: Antibacterial activity against Mycobacterium tuberculosis CDC1551 assessed as bacterial growth inhibition incubated for 5 days by luminescence based analysis; assay type: functional; conditions: CDC1551, 120 h, time 5 day
Outline: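 Bioluminescent Mtb-lux CDC1551 reporter grown in Middlebrook 7H9 with 0.05% Tween 80, 10% OADC and kanamycin to OD600 0.4–0.8, then diluted to OD600 0.02. Added to twofold drug dilutions (0.003–200 μM). Incubated 5 days at 37 °C, 5% CO2. Luminescence read against 1% DMSO and 10 μM rifampicin controls to give % growth inhibition. MIC taken from a modified Gompertz fit.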

[15] = system: Staphylococcus epidermidis; assay: Bactericidal activity against methicillin-resistant Staphylococcus epidermidis ATCC 35984 planktonic cells assessed as planktonic eradication incubated for 24 hrs followed by incubation for overnight in fresh medium by Calgary biofilm device assay; assay type: functional; outline: as §4
Staphylococcus aureus [16] = assay: Bactericidal activity against methicillin-resistant Staphylococcus aureus BAA-1707 planktonic cells assessed as planktonic eradication incubated for 24 hrs followed by incubation for overnight in fresh medium by Calgary biofilm device assay; assay type: functional; outline: as §4
[17] = system: Staphylococcus epidermidis; assay: Antibiofilm activity against methicillin-resistant Staphylococcus epidermidis ATCC 35984 biofilms assessed as biofilm eradication incubated for 24 hrs followed by incubation for 24 hrs in fresh medium by Calgary biofilm device assay; assay type: functional
Outline: (§5)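 Calgary biofilm device. Mid-log culture diluted 1000-fold in TSB with 0.5% glucose; biofilms grown on pegs 24 h at 37 °C. Pegs washed and challenged with twofold compound dilutions for 24 h at 37 °C, then moved to fresh medium for 24 h. MBEC is the lowest concentration leaving wells non-turbid. At least three independent experiments.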

HepG2 = assay: Cytotoxicity against human HepG2 cells assessed as reduction in cell viability […] by Alamar blue assay; assay type: toxicity, cell-based
Staphylococcus aureus [18] = assay: Induction of iron starvation in methicillin-resistant Staphylococcus aureus BAA-1707 biofilms assessed as upregulation of sfaA gene expression at 1/10XMBEC incubated for 4 hrs by RT-qPCR analysis; assay type: functional; outline: as §3
Enterococcus faecium [19] = assay: Antibiofilm activity against methicillin-resistant vancomycin-resistant Enterococcus faecium ATCC 700221 biofilms assessed as biofilm eradication incubated for 24 hrs followed by incubation for 24 hrs in fresh medium by Calgary biofilm device assay; assay type: functional; outline: as §5
Enterococcus faecalis [20] = assay: Bactericidal activity against […] Enterococcus faecalis OG1RF ATCC 47077 planktonic cells assessed as planktonic eradication incubated for 24 hrs followed by incubation for overnight in fresh medium by Calgary biofilm device assay; assay type: functional
Outline: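 Calgary biofilm device in BHI. Biofilms grown 24 h at 37 °C and challenged 24 h with twofold compound dilutions. Challenge medium subcultured 1:10 into fresh BHI overnight at 37 °C. MBC is the concentration with no turbidity. At least three independent experiments.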

Staphylococcus aureus [21] = assay: Induction of iron starvation in methicillin-resistant Staphylococcus aureus BAA-1707 biofilms assessed as upregulation of isdB gene expression at 1 uM incubated for 4 hrs by RT-qPCR analysis; assay type: functional; outline: as §3
J774 = assay: Cytotoxicity against mouse J774 cells assessed as reduction in cell viability […] by Alamar blue assay; assay type: toxicity, cell-based
Staphylococcus aureus [22] = assay: Antibiofilm activity against methicillin-resistant Staphylococcus aureus BAA-44 biofilms assessed as biofilm eradication incubated for 24 hrs followed by incubation for 24 hrs in fresh medium by Calgary biofilm device assay; assay type: functional; outline: as §5
Enterococcus faecalis [23] = assay: Antibiofilm activity against Enterococcus faecalis OG1RF ATCC 47077 biofilms assessed as biofilm eradication incubated for 24 hrs followed by incubation for 24 hrs in fresh medium by Calgary biofilm device assay; assay type: functional
Outline: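 Calgary biofilm device. Biofilms grown 24 h at 37 °C in BHI from mid-log culture diluted 1000-fold. Pegs washed and then challenged 24 h with twofold serial dilutions. Pegs moved to fresh BHI for 24 h recovery. MBEC = lowest concentration leaving no turbidity; at least three independent experiments.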

[24] = system: Mycobacterium tuberculosis; assay: Antibacterial activity against Mycobacterium tuberculosis H37Ra ATCC 25177 assessed as bacterial growth inhibition incubated for 7 days by absorbance based analysis; assay type: functional; conditions: H37Ra ATCC 25177, 168 h, time 7 day
Outline: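 H37Ra grown 2 weeks in Middlebrook 7H9, then diluted to OD600 0.01. Compounds added in twofold dilutions, final 0.024–50 μM, with 0.5% DMSO and streptomycin as positive control. Incubated 7 days at 37 °C. MIC is the lowest concentration with no growth, with OD600 recorded. At least three independent experiments.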

Staphylococcus aureus [25] = assay: Induction of iron starvation in methicillin-resistant Staphylococcus aureus BAA-1707 biofilms assessed as upregulation of MW0695 gene expression at 1 uM incubated for 4 hrs by RT-qPCR analysis; assay type: functional; outline: as §3

Oc1c(Br)ccc2nc3ccccc3nc12
MIC (Staphylococcus aureus [1]): 3.13 µM (≈ 0.861 µg/mL) | MIC (Enterococcus faecalis [2]): 18.8 µM (≈ 5.17 µg/mL) | MIC [3]: 3.13 µM (≈ 0.861 µg/mL) | MIC [4]: 6.25 µM (≈ 1.72 µg/mL) | MIC (Staphylococcus aureus [5]): 3.13 µM (≈ 0.861 µg/mL) | MIC (Enterococcus faecium [6]): 6.25 µM (≈ 1.72 µg/mL)

Oc1c(Br)c(Cl)c(Br)c2nc3ccccc3nc12
Activity [7]: Active | Activity (Staphylococcus aureus [8]): Active | IC50 (HeLa): > 100 µM | Activity (Staphylococcus aureus [9]): Active | MIC (Staphylococcus aureus [1]): 0.15 µM (≈ 0.0583 µg/mL) | Activity (Staphylococcus aureus [10]): Active | MBC (Enterococcus faecium [11]): 4.69 µM (≈ 1.82 µg/mL) | Activity (Staphylococcus aureus [12]): Active | Activity (Staphylococcus aureus [13]): Active | Activity (Erythrocyte): <= 1% | MIC (Enterococcus faecalis [2]): 3.13 µM (≈ 1.22 µg/mL) | MIC [14]: 4.37 µM (≈ 1.7 µg/mL) | MBC [15]: 12.5 µM (≈ 4.86 µg/mL) | MBC (Staphylococcus aureus [16]): 50 µM (≈ 19.4 µg/mL) | MBEC [17]: 25 µM | IC50 (HepG2): > 200 µM | Activity (Staphylococcus aureus [18]): Active | MBEC (Enterococcus faecium [19]): 2.35 µM | MBC (Enterococcus faecalis [20]): 75 µM (≈ 29.1 µg/mL) | Activity (Staphylococcus aureus [21]): Active | IC50 (J774): > 200 µM | MBEC (Staphylococcus aureus [22]): 75 µM | MBEC (Enterococcus faecalis [23]): >200 µM | MIC [24]: 6.25 µM (≈ 2.43 µg/mL) | Activity (Staphylococcus aureus [25]): Active
